Data set [1] is described as follows: melting temperature; fluorescence melt of hairpins on a sequencing array, two-state fit, raised by 9.35 °C to match UV melts. The settings on record: sodium 0.088 M. The essentials: (§1)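 Bootstrapped two-state fits yielded melting temperature and folding enthalpy for library hairpins. Cy3 fluorescence, with annealed Cy3 and quencher oligos, was imaged on a sequenced MiSeq flow cell in 50 mM Na-HEPES pH 8.0, 25 mM NaCl in 2.5 °C steps up to 60 °C, and normalised to pre-quench Cy3 and to control constructs. Four replicates were combined by inverse variance, and fitted temperatures were raised by 9.35 °C to match UV melts.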

The nature of data set [2]: folding enthalpy; higher = less favourable; fluorescence melt of hairpins on a sequencing array, two-state fit. The settings on record: sodium 0.088 M. Summed up:
as §1

On to CGCCAGAAATGGCG (((((....))))), for which the Tm in data set [1] stood at 66.4 °C. The folding enthalpy in data set [2] was -31.5 kcal/mol.
In the same order, the values of CGCCCGGAAACGGCGGCG ((((((....)))..))) are 55.7 °C and -24.4 kcal/mol.
As for CGCCCGGAAACGGCTGCG ((((((....)))..))), the Tm in data set [1] worked out at 46.2 °C. In data set [2], the folding enthalpy was -21.1 kcal/mol.
Take CGCCCGGAAACGGTTGCG ((((((....)))..))): the Tm in data set [1] came to 48.6 °C. In data set [2], the folding enthalpy was -25.5 kcal/mol.
In the same order, the values of CGCCGACGGAAACGTGCG (((..(((....)))))) are 45.5 °C and -27.6 kcal/mol.
In the same order, the values of CGCCGGCGGAAACGCGCG (((..(((....)))))) are 51.5 °C and -21.1 kcal/mol.
In the same order, the values of CGCCTCGGAAACGAGCG (((.(((....)))))) are 54.8 °C and -26.9 kcal/mol.
For CGCGACCGGAAACGGGCG (((..(((....)))))), the Tm in data set [1] came out at 60 °C. In addition, in data set [2], the folding enthalpy was -11.7 kcal/mol.
For CGCGATCGGAAACGAGCG (((..(((....)))))) the same measures were 53 °C and -34.2 kcal/mol.
With CGCGCGGAAACGCCGCG ((((((....))).))), in data set [1], the Tm was found to be 69.2 °C. Besides, the folding enthalpy in data set [2] was -20 kcal/mol.
For the sequence CGCGCGGAAACGCCGGCG ((((((....)))..))), the Tm in data set [1] amounted to 54.3 °C. Also, in data set [2], the folding enthalpy was -22.2 kcal/mol.
For CGCGGAAAGGTCCGCG ((((((....)))))) the same measures were 61.9 °C and -45.8 kcal/mol.
In the same order, the values of CGCGGAACTGTCCGCG ((((((....)))))) are 64.8 °C and -45.6 kcal/mol.
Turning to CGCGGAACTTCCGCG ((((((...)))))), the Tm in data set [1] came out at 61.3 °C. In data set [2], the folding enthalpy is -37.8 kcal/mol.
For CGCGGAATTATCCGCG ((((((....)))))) the same measures were 67.2 °C and -41.5 kcal/mol.
CGCGGACCAATCCGCG ((((((....)))))): the Tm in data set [1] was 62.2 °C. Further, the folding enthalpy in data set [2] was -39.2 kcal/mol.
For CGCGGACCTCTCCGCG ((((((....)))))) the same measures were 68.7 °C and -31.9 kcal/mol.
CGCGGACGGAAACGTGCG (((..(((....)))))): the Tm in data set [1] was determined as 50 °C. The folding enthalpy in data set [2] was -36.2 kcal/mol.
In the same order, the values of CGCGGACGGCTCCGCG ((((((....)))))) are 68.5 °C and -23.5 kcal/mol.
In the same order, the values of CGCGGATAACTCCGCG ((((((....)))))) are 62.2 °C and -38 kcal/mol.
For CGCGGGCGGAAACGCGCG (((..(((....)))))) the same measures were 65.4 °C and -14.9 kcal/mol.
CGCGTACGGAAACGTGCG (((..(((....)))))): the Tm in data set [1] came out at 50 °C. The folding enthalpy in data set [2] was -23.7 kcal/mol.
For CGCGTCCGGAAACGGGCG (((..(((....)))))) the same measures were 55.2 °C and -14 kcal/mol.
In the same order, the values of CGCTCGGAAACGAAGCG ((((((....))).))) are 53.6 °C and -29.5 kcal/mol.
In the same order, the values of CGCTCGGAAACGACAGCG ((((((....)))..))) are 45 °C and -25.5 kcal/mol.
Consider CGCTCGGAAACGAGTGCG ((((((....)))..))), for which, in data set [1], the Tm was found to be 44.9 °C. In data set [2], the folding enthalpy was -15.8 kcal/mol.
In the same order, the values of CGCTGACGGAAACGTGCG (((..(((....)))))) are 47.5 °C and -26.1 kcal/mol.
In the same order, the values of CGCTGCCGGAAACGGGCG (((..(((....)))))) are 46.7 °C and -22.8 kcal/mol.
In the same order, the values of CGCTGCGGAAACGCCGCG (((.(((....))).))) are 56.5 °C and -29.1 kcal/mol.
Consider CGCTTCGGAAACGATGCG (((.(((....))).))), for which, in data set [1], the Tm was found to be 54.6 °C. Further, the folding enthalpy in data set [2] was -43.3 kcal/mol.
For CGGAACCGGAAACGGCCG (((..(((....)))))) the same measures were 40.1 °C and -23.2 kcal/mol.
In the same order, the values of CGGAACGGAAACGTCCG (((.(((....)))))) are 47.8 °C and -30.1 kcal/mol.
In the same order, the values of CGGAAGCGGAAACGCCCG (((..(((....)))))) are 50.5 °C and -21.3 kcal/mol.
In the case of CGGAATCGGAAACGACCG (((..(((....)))))), the Tm in data set [1] turned out to be 35.3 °C. In data set [2], the folding enthalpy is -16.6 kcal/mol.
For CGGACCCGGAAACGGCCG (((..(((....)))))) the same measures were 38.9 °C and -18.8 kcal/mol.
For the sequence CGGACGCGGAAACGCCCG (((..(((....)))))), the Tm in data set [1] amounted to 48.8 °C. Moreover, the folding enthalpy in data set [2] was -25.3 kcal/mol.
In the same order, the values of CGGACGGAAACGTTTCCG ((((((....)))..))) are 46.4 °C and -12.5 kcal/mol.
On to CGGAGCGGAAACGCACCG (((.(((....))).))), for which the Tm in data set [1] was found to be 58.7 °C. Moreover, the folding enthalpy in data set [2] was -35 kcal/mol.
CGGAGCGGAAACGCGCCG (((.(((....))).))): the Tm in data set [1] is 68.6 °C. The folding enthalpy in data set [2] was -27 kcal/mol.
In the same order, the values of CGGAGTCGGAAACGACCG (((..(((....)))))) are 41.3 °C and -15.9 kcal/mol.
For CGGATCGGAAACGAACCG (((.(((....))).))) the same measures were 52 °C and -42.7 kcal/mol.
In the same order, the values of CGGATCGGAAACGACCCG (((.(((....))).))) are 50 °C and -38.1 kcal/mol.
With CGGATGAAAATCCG (((((....))))), the Tm in data set [1] was 56 °C. Also, the folding enthalpy in data set [2] is -25.5 kcal/mol.
Take CGGCAACGGAAACGTCCG (((..(((....)))))): the Tm in data set [1] is 39.2 °C. Moreover, the folding enthalpy in data set [2] was -13 kcal/mol.
In the same order, the values of CGGCACCGGAAACGGCCG (((..(((....)))))) are 49.2 °C and -29.1 kcal/mol.
For CGGCACGGAAACGTACCG (((.(((....))).))) the same measures were 50.4 °C and -30.5 kcal/mol.
In the same order, the values of CGGCCGGAAACGGCCCCG ((((((....)))..))) are 35.4 °C and -6 kcal/mol.
As for CGGCCGGAAACGGTACCG ((((((....)))..))), in data set [1], the Tm came out at 43.1 °C. In addition, in data set [2], the folding enthalpy was -18.4 kcal/mol.
On to CGGCCGGAAACGGTCCG ((((((....))).))), for which, in data set [1], the Tm is 57.7 °C. Moreover, in data set [2], the folding enthalpy is -32 kcal/mol.
With CGGCGCGGAAACGCTCCG (((.(((....))).))), in data set [1], the Tm was found to be 56.5 °C. Moreover, the folding enthalpy in data set [2] is -33.7 kcal/mol.
In the same order, the values of CGGCGGCGGAAACGCCCG (((..(((....)))))) are 49.3 °C and -10.4 kcal/mol.
For CGGCTCGGAAACGACCCG (((.(((....))).))), the Tm in data set [1] was found to be 42.9 °C. In addition, the folding enthalpy in data set [2] was -29.4 kcal/mol.
In the same order, the values of CGGCTCGGAAACGACCG (((.(((....)))))) are 50.9 °C and -31.8 kcal/mol.
In the same order, the values of CGGGACGGAAACGTGCCG (((.(((....))).))) are 60.3 °C and -19.1 kcal/mol.
In the same order, the values of CGGGCGGAAACGCACCCG ((((((....)))..))) are 48.8 °C and -13.1 kcal/mol.
Consider CGGGCGGAAACGCCTCCG ((((((....)))..))), for which, in data set [1], the Tm is 36.1 °C. Besides, the folding enthalpy in data set [2] was -8.08 kcal/mol.
For CGGGCGGAAACGCGACCG ((((((....)))..))) the same measures were 57.8 °C and -30.5 kcal/mol.
For the sequence CGGGCGGAAACGCGGCCG ((((((....)))..))), the Tm in data set [1] was 59.5 °C. The folding enthalpy in data set [2] was -36 kcal/mol.
In the same order, the values of CGGGCGGAAACGCTACCG ((((((....)))..))) are 45.8 °C and -24.3 kcal/mol.
For CGGGCGGAAACGCTCCCG ((((((....)))..))) the same measures were 48.1 °C and -14.7 kcal/mol.
For CGGGCGGAAACGCTCCG ((((((....))).))) the same measures were 54.2 °C and -26.4 kcal/mol.
CGGGTCGGAAACGATCCG (((.(((....))).))): in data set [1], the Tm turned out to be 58 °C. The folding enthalpy in data set [2] was -45.1 kcal/mol.
For CGGTAACGGAAACGTCCG (((..(((....)))))) the same measures were 37.9 °C and -24.6 kcal/mol.
For CGGTACGGAAACGTTCCG (((.(((....))).))) the same measures were 49.8 °C and -32.4 kcal/mol.
Regarding CGGTCCCGGAAACGGCCG (((..(((....)))))), the Tm in data set [1] worked out at 41.3 °C. In addition, the folding enthalpy in data set [2] was -21.1 kcal/mol.
For CGGTCCGGAAACGGTCCG (((.(((....))).))) the same measures were 55.6 °C and -40.5 kcal/mol.
For CGGTCGGAAACGACGCCG ((((((....)))..))), in data set [1], the Tm was found to be 36.7 °C. In addition, in data set [2], the folding enthalpy is -11.7 kcal/mol.
In the same order, the values of CGGTCGGAAACGAGACCG ((((((....)))..))) are 49.9 °C and -38.6 kcal/mol.
As for CGGTCGGAAACGATTCCG ((((((....)))..))), the Tm in data set [1] is 43.9 °C. Besides, the folding enthalpy in data set [2] is -19.8 kcal/mol.
For CGGTGCGGAAACGCTCCG (((.(((....))).))) the same measures were 62 °C and -34.8 kcal/mol.
For CGGTTCGGAAACGATCCG (((.(((....))).))) the same measures were 51 °C and -36 kcal/mol.
For CGGTTGCGGAAACGCCCG (((..(((....)))))) the same measures were 46.5 °C and -22.3 kcal/mol.
Take CGGTTTCGGAAACGACCG (((..(((....)))))): in data set [1], the Tm was 38 °C. Moreover, the folding enthalpy in data set [2] is -17.1 kcal/mol.
